Source: PubChem
FAS-TE inh – FAS thioesterase domain inhibitors, primary screen, biochemical, fluorescence intensity, uHTS. Fatty acid synthase (Homo sapiens), P49327. recombinant FAS-TE, OMFH fluorogenic substrate, fluorescence endpoint. inhibition, % at 15 µM. hit rate 0.67% among 360,000. AID 602261, 2012;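 active = compounds whose normalised, plate-corrected inhibition of enzyme fluorescence in the single-dose primary screen is 50% or more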
H9c2 protect – cardioprotection against H2O2-induced cell death, primary screen, uHTS, H9c2 cells, ATPLite luminescence; H9c2 cardiomyocytes, H2O2 injury protection, 2 h; protection from H2O2 cell death, % at 20 µM; hit rate 0.63% among 360,000; AID 588492, 2011;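 active = compounds giving at least 50% protection of heart cells from peroxide-induced death in the single-dose screen, raw or plate-pattern-corrected value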
Arrestin-AP2 inh – inhibitors of beta-arrestin/AP2 binding, primary screen, biochemical, GPCR trafficking, flow cytometry; inhibition, % at 10 µM; FITC-arrestin peptide / GST-AP2 beads; AP2 beta2 appendage carries R879A mutation; hit rate 0.31% among 340,000; AID 504490, 2011;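 active = inhibition above a set limit, near 3 SD of compounds lacking own fluorescence, cut at about 54% in these data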
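Material – GST-tagged AP2 beta2-adaptin appendage (R879A) on 4 µm glutathione beads · Probe or stimulus – fluorescein-tagged arrestin peptide at 50 nM final · Timing – 12 min plus 1 h, RT · Detection – bead flow cytometry, FITC channel · Read-out basis – inhibition as reduced fluorescein signal on beads, percent · Medium – PBS plus Tween 20 (0.05%) and BSA (0.1%)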
NR3A LBD binder – binders of NR3A ligand-binding domain, primary screen, biophysical, differential scanning fluorimetry, uHTS | Glutamate receptor ionotropic, NMDA 3A (GRIN3A) ligand-binding domain | NR3A LBD differential scanning fluorimetry, Tm shift; 0% = protein alone, 100% = glycine-bound protein | Tm shift relative to glycine control, % at 25 µM | hit rate 2.5% among 340,000;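 active = melting temperature shift of at least 10% of the positive control shift, at one fixed dose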
SENP1 inh – human SENP1 catalytic domain inhibitors, primary screen, biochemical, FRET, uHTS; hit rate 0.21% among 360,000; recombinant SENP1 catalytic domain, CyPet-SUMO1-YPet FRET cleavage; AID 624204, 2012; inhibition, % at 10 µM; Sentrin-specific protease 1 (Homo sapiens), Q9P0U3;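 active = inhibition at least 30% at 10 µM, raw YFP signal under a set limit, fluorescence ratio 0.5 to 1.5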
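Controls: no-enzyme wells low, DMSO-plus-enzyme wells high control. Test system: human recombinant His6-tagged SENP1 catalytic domain enzyme. Reagent: SFCypet-SUMO1-SFYpet FRET protein substrate, 25 nM final. Doses: one dose per compound, 10 µM, 0.5% DMSO. Detection: FRET, CFP and YFP emission. Timing: 50 min reaction at room temperature.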
hiPSC survival – enhancers of single-cell hiPSC survival, primary screen, ATPlite luminescence. hit rate 0.044% among 360,000. survival enhancement, % at 20 µM. 100% = ROCK inhibitor wells, 0% = DMSO; in the data active = survival enhancement above about 18%;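 also: cells exposed to compounds for 16 hours before the ATP read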
FAS-TE inh conf – FAS thioesterase domain inhibitors, confirmation, biochemical, fluorescence intensity, single concentration | hit rate 45% among 2,300 | recombinant FAS-TE, OMFH fluorogenic substrate | shares compounds with FAS-TE inh | inhibition, % at 15 µM;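 active = compounds inhibiting the enzyme by at least 50% at 15 µM in any one of the replicates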
Each line names hits and unclear results; the compound was inactive in the other large screens (follow-up assays come after a bar, where shown). A selection: hits, their analogues and other compounds. The true share with any hit is near 4%.

O=C(NNc1ccc([N+](=O)[O-])cc1[N+](=O)[O-])C1C2CCCCC21 (centres undefined)	FAS-TE inh 62 | FAS-TE inh conf inactive
COc1ccc(-n2nc(C(=O)NCC(=O)N3CCN(c4cccc(Cl)c4)CC3)c3ccccc3c2=O)c(OC)c1	FAS-TE inh 55 | FAS-TE inh conf inactive
CCn1c(=S)sc2c(=O)n(CC(=O)NC(C)CCc3ccccc3)c(C)nc21 (centres undefined)	FAS-TE inh 79 | FAS-TE inh conf 74
COc1cccc(CN2CCN(C(=O)[C@H]3O[C@@H](n4cnc5c(N)ncnc54)[C@H](O)[C@@H]3O)CC2=O)c1	none (no result: Arrestin-AP2 inh, NR3A LBD binder)
COc1ccc(-c2nn(-c3ccccc3)cc2/C=N/NC(=O)c2cccc(S(=O)(=O)Nc3ccccc3OC)c2)cc1	FAS-TE inh 54 | FAS-TE inh conf inactive
CN(Cc1cc2ccccc2[nH]c1=O)S(C)(=O)=O	none
CCc1nc2c(OCc3ccc(Cl)cc3)cccn2c1N(C=O)Cc1ccccc1	FAS-TE inh 64 (no result: Arrestin-AP2 inh, NR3A LBD binder) | FAS-TE inh conf 71
COc1ccc(-c2nn(-c3ccccc3)cc2/C=N/NC(=S)NC(C)C)cc1OC	FAS-TE inh 56 | FAS-TE inh conf inactive
Cc1nnc(SCC(=O)N2CC(=O)Nc3ccccc32)n1Cc1ccccc1	none
O=C1c2cccc3cccc(c23)C(=O)N1OS(=O)(=O)c1ccc(Cl)cc1	FAS-TE inh 51.7 | FAS-TE inh conf inactive
Cc1ccc(C(=O)N2CCC3(CC2)Oc2ccc(F)cc2C(=O)C32CC(c3ccccc3)=NO2)s1 (centres undefined)	FAS-TE inh 72 | FAS-TE inh conf inactive
Cc1cccnc1C(NC(=O)C1CCN(Cc2ccc(Oc3ccccc3)cc2)CC1)c1ccc(F)cc1 (centres undefined)	none (no result: Arrestin-AP2 inh, NR3A LBD binder)
Fc1cccc(-c2cc3nc4c(c(N5CCC6(CC5)OCCO6)n3n2)CCCC4)c1	FAS-TE inh 55 | FAS-TE inh conf inactive
CC(C)(C)OC(=O)N1CCC2(CC1)Oc1ccc(F)cc1C(=O)C21CC(c2ccccc2)=NO1 (centres undefined)	FAS-TE inh 59 | FAS-TE inh conf inactive
COc1cc2c(cc1OC)C(=O)N1[C@H]3c4cc(Cl)ccc4OC[C@@H]3[C@H](c3ccccc3)[C@]1(C)C(=O)N2	FAS-TE inh 86 | FAS-TE inh conf inactive
COC(=O)/C=C1\OCc2ccccc21	none (no result: FAS-TE inh, H9c2 protect, Arrestin-AP2 inh, NR3A LBD binder, hiPSC survival)
N#C/C(=C\c1cc([N+](=O)[O-])c(N2CCCCC2)cc1N1CCCCC1)c1nn(-c2ccccc2)c(N)c1C#N	FAS-TE inh 56.6 | FAS-TE inh conf inactive
CCOC(=O)[C@]12CCCC=C1N(Cc1ccco1)C(=O)[C@H](CC(=O)NCC1CCCCC1)C2	none (no result: H9c2 protect, Arrestin-AP2 inh, NR3A LBD binder)
C#CCn1c2ccccc2c(=O)n1CCOc1ccccc1OC	none (no result: FAS-TE inh, H9c2 protect, Arrestin-AP2 inh, NR3A LBD binder, hiPSC survival)
Cc1ccc(CSc2ccc3nnc(-c4cccnc4)n3n2)cc1	none
Cn1c(=O)n(C)c2cc([N+](=O)[O-])c(N3CCN(S(=O)(=O)c4ccc(C(C)(C)C)cc4)CC3)cc21	FAS-TE inh 73 | FAS-TE inh conf inactive
CN(CC(=O)Nc1ccc(Cl)c(C(F)(F)F)c1)C(=O)CCCc1nc2ccccc2c(=O)[nH]1	none
Cc1cccc(C)c1NC(=O)C(c1ccc(C#N)cc1)n1c(=O)c(-c2ccccc2)nc2ccccc21 (centres undefined)	none (no result: FAS-TE inh, H9c2 protect, Arrestin-AP2 inh, NR3A LBD binder, hiPSC survival)
Cc1ccccc1-n1c(SCC(=O)c2c(N)n(C)c(=O)n(C)c2=O)nnc1-c1cccnc1	none
COc1cc2c(cc1OC)C(c1ccccc1[N+](=O)[O-])=NCC2	none (no result: Arrestin-AP2 inh, NR3A LBD binder)
